Results reported in ChEMBL document CHEMBL5260840 (J Med Chem, 2019).
Calls of active or inactive are those of the source. The calls are words filed in the database; no cut-off is given here.

Assays:
[1] = target: T1, von Hippel-Lindau disease tumor suppressor/Bromodomain-containing protein 9 (Homo sapiens) (UniProt Q9H8M2+P40337); assay: PROTAC activity at VHL/BRD9 in human Ri-1 cells assessed as remaining BRD9 protein level at 100 nM incubated for 30 mins by Western blot analysis relative to control; assay type: cell-based
Method in brief: (§1)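 Ri-1 cells exposed to compound for the stated time before harvest; BRD9, BRD7 and β-actin measured by Western blot, band intensities quantified and set against DMSO-treated control.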

[2] = target: T2, von Hippel-Lindau disease tumor suppressor/Bromodomain-containing protein 7 (Homo sapiens) (UniProt Q9NPI1+P40337); assay: PROTAC activity at VHL/BRD7 in human Ri-1 cells assessed as BRD7 protein degradation in the presence of MLN4924 by Western blot analysis; assay type: cell-based
[3] = target: T2, von Hippel-Lindau disease tumor suppressor/Bromodomain-containing protein 7 (Homo sapiens); assay: PROTAC activity at VHL/BRD7 in human Ri-1 cells assessed as BRD7 protein degradation at 100 nM pre-incubated for 30 mins with VH298 followed by compound addition and measured after 4 hrs by Western blot analysis; assay type: cell-based
[4] = target: T1, von Hippel-Lindau disease tumor suppressor/Bromodomain-containing protein 9 (Homo sapiens); assay: PROTAC activity at VHL/BRD9 in human Ri-1 cells assessed as remaining BRD9 protein level at 100 nM incubated for 4 hrs by Western blot analysis relative to control; assay type: cell-based; method in brief: as §1
[5] = target: T2, von Hippel-Lindau disease tumor suppressor/Bromodomain-containing protein 7 (Homo sapiens); assay: PROTAC activity at VHL/BRD7 in human Ri-1 cells assessed as remaining BRD7 protein level at 10 nM incubated for 4 hrs by Western blot analysis relative to control; assay type: cell-based
[6] = target: T3, Von Hippel-Lindau disease tumor suppressor/Elongin B/Elongin C (Homo sapiens) (UniProt P40337+Q15370+Q15369); assay: Co-operative binding affinity to 6His-tagged human VHL/ElonginC/ElonginB expressed in Escherichia coli BL21 (DE3) cells assessed as maximal intensity in the presence of BRD9-BD as complex with compound incubated for 1 hrs by AlphaLISA proximity assay
[7] = target: T2, von Hippel-Lindau disease tumor suppressor/Bromodomain-containing protein 7 (Homo sapiens); assay: PROTAC activity at VHL/BRD7 in human Ri-1 cells assessed as remaining BRD7 protein level at 100 nM incubated for 8 hrs by Western blot analysis relative to control; assay type: cell-based; method in brief: as §1
[8] = target: T1, von Hippel-Lindau disease tumor suppressor/Bromodomain-containing protein 9 (Homo sapiens); assay: PROTAC activity at VHL/BRD9 in human Ri-1 cells assessed as remaining BRD9 protein level at 1 nM incubated for 8 hrs by Western blot analysis relative to control; assay type: cell-based; method in brief: as §1
[9] = target: T2, von Hippel-Lindau disease tumor suppressor/Bromodomain-containing protein 7 (Homo sapiens); assay: PROTAC activity at VHL/BRD7 in human Ri-1 cells assessed as remaining BRD7 protein level at 100 nM incubated for 4 hrs by Western blot analysis relative to control; assay type: cell-based; method in brief: as §1
[10] = Stability in mouse plasma at 10 uM measured upto 180 mins by UPLC-MS/MS analysis; assay type: ADME, cell-free; conditions: 3 h
[11] = target: T1, von Hippel-Lindau disease tumor suppressor/Bromodomain-containing protein 9 (Homo sapiens); assay: PROTAC activity at VHL/BRD9 in human Ri-1 cells assessed as maximal degradation by Western blot analysis relative to control; assay type: cell-based; method in brief: as §1
[12] = target: T2, von Hippel-Lindau disease tumor suppressor/Bromodomain-containing protein 7 (Homo sapiens); assay: PROTAC activity at VHL/BRD7 in human Ri-1 cells assessed as remaining BRD7 protein level at 10 nM incubated for 1 hrs by Western blot analysis relative to control; assay type: cell-based
[13] = target: T1, von Hippel-Lindau disease tumor suppressor/Bromodomain-containing protein 9 (Homo sapiens); assay: PROTAC activity at VHL/BRD9 in human Ri-1 cells assessed as remaining BRD9 protein level at 100 nM incubated for 2 hrs by Western blot analysis relative to control; assay type: cell-based; method in brief: as §1
[14] = target: T2, von Hippel-Lindau disease tumor suppressor/Bromodomain-containing protein 7 (Homo sapiens); assay: PROTAC activity at VHL/BRD7 in human Ri-1 cells assessed as remaining BRD7 protein level at 1 nM incubated for 2 hrs by Western blot analysis relative to control; assay type: cell-based
[15] = target: T1, von Hippel-Lindau disease tumor suppressor/Bromodomain-containing protein 9 (Homo sapiens); assay: PROTAC activity at VHL/BRD9 in human Ri-1 cells assessed as remaining BRD9 protein level at 10 nM incubated for 1 hrs by Western blot analysis relative to control; assay type: cell-based; method in brief: as §1
[16] = target: T2, von Hippel-Lindau disease tumor suppressor/Bromodomain-containing protein 7 (Homo sapiens); assay: PROTAC activity at VHL/BRD7 in human Ri-1 cells assessed as remaining BRD7 protein level at 100 nM incubated for 24 hrs by Western blot analysis relative to control; assay type: cell-based; method in brief: as §1
[17] = target: T2, von Hippel-Lindau disease tumor suppressor/Bromodomain-containing protein 7 (Homo sapiens); assay: PROTAC activity at VHL/BRD7 in human Ri-1 cells assessed as remaining BRD7 protein level at 1 nM incubated for 8 hrs by Western blot analysis relative to control; assay type: cell-based
[18] = target: T2, von Hippel-Lindau disease tumor suppressor/Bromodomain-containing protein 7 (Homo sapiens); assay: PROTAC activity at VHL/BRD7 in human Ri-1 cells assessed as remaining BRD7 protein level at 100 nM incubated for 48 hrs by Western blot analysis relative to control; assay type: cell-based; method in brief: as §1
[19] = target: T1, von Hippel-Lindau disease tumor suppressor/Bromodomain-containing protein 9 (Homo sapiens); assay: PROTAC activity at VHL/BRD9 in human Ri-1 cells assessed as remaining BRD9 protein level at 10000 nM incubated for 2 hrs by Western blot analysis relative to control; assay type: cell-based; method in brief: as §1
[20] = target: T3, Von Hippel-Lindau disease tumor suppressor/Elongin B/Elongin C (Homo sapiens); assay: Negative co-operative binding affinity to 6His-tagged human VHL/ElonginC/ElonginB expressed in Escherichia coli BL21 (DE3) cells assessed as total gibb's free energy change in the presence of BRD9-BD as complex with compound by ITC analysis
[21] = target: T2, von Hippel-Lindau disease tumor suppressor/Bromodomain-containing protein 7 (Homo sapiens); assay: PROTAC activity at VHL/BRD7 in human Ri-1 cells assessed as remaining BRD7 protein level at 1 uM incubated for 8 hrs by Western blot analysis relative to control; assay type: cell-based
[22] = target: T1, von Hippel-Lindau disease tumor suppressor/Bromodomain-containing protein 9 (Homo sapiens); assay: PROTAC activity at VHL/BRD9 in human Ri-1 cells assessed as remaining BRD9 protein level at 10 nM incubated for 4 hrs by Western blot analysis relative to control; assay type: cell-based; method in brief: as §1
[23] = target: T1, von Hippel-Lindau disease tumor suppressor/Bromodomain-containing protein 9 (Homo sapiens); assay: PROTAC activity at VHL/BRD9 in human Ri-1 cells assessed as BRD9 protein degradation in the presence of MG132 by Western blot analysis; assay type: cell-based; method in brief: as §1
[24] = target: T1, von Hippel-Lindau disease tumor suppressor/Bromodomain-containing protein 9 (Homo sapiens); assay: PROTAC activity at VHL/BRD9 in human Ri-1 cells assessed as BRD9 protein degradation in the presence of MLN4924 by Western blot analysis; assay type: cell-based; method in brief: as §1
[25] = target: T2, von Hippel-Lindau disease tumor suppressor/Bromodomain-containing protein 7 (Homo sapiens); assay: PROTAC activity at VHL/BRD7 in human Ri-1 cells assessed as remaining BRD7 protein level at 10 nM incubated for 8 hrs by Western blot analysis relative to control; assay type: cell-based; method in brief: as §1
[26] = target: T1, von Hippel-Lindau disease tumor suppressor/Bromodomain-containing protein 9 (Homo sapiens); assay: PROTAC activity at VHL/BRD9 in human Ri-1 cells assessed as remaining BRD9 protein level at 100 nM incubated for 1 hrs by Western blot analysis relative to control; assay type: cell-based; method in brief: as §1
[27] = target: T2, von Hippel-Lindau disease tumor suppressor/Bromodomain-containing protein 7 (Homo sapiens); assay: PROTAC activity at VHL/BRD7 in human Ri-1 cells assessed as remaining BRD7 protein level at 100 nM incubated for 1 hrs by Western blot analysis relative to control; assay type: cell-based; method in brief: as §1
[28] = target: T1, von Hippel-Lindau disease tumor suppressor/Bromodomain-containing protein 9 (Homo sapiens); assay: PROTAC activity at VHL/BRD9 in human Ri-1 cells assessed as remaining BRD9 protein level at 10 nM incubated for 30 mins by Western blot analysis relative to control; assay type: cell-based; method in brief: as §1
[29] = target: T1, von Hippel-Lindau disease tumor suppressor/Bromodomain-containing protein 9 (Homo sapiens); assay: PROTAC activity at VHL/BRD9 in human Ri-1 cells assessed as remaining BRD9 protein level at 1 nM incubated for 2 hrs by Western blot analysis relative to control; assay type: cell-based; method in brief: as §1

T2 sequence (P40337 whole entry, looked up): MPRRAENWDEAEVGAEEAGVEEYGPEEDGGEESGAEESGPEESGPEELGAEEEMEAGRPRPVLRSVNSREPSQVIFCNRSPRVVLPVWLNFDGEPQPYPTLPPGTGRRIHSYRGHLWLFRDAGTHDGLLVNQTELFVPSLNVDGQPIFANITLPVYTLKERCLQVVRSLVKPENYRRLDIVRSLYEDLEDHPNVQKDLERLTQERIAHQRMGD
T2 sequence (Q9NPI1 whole entry, looked up): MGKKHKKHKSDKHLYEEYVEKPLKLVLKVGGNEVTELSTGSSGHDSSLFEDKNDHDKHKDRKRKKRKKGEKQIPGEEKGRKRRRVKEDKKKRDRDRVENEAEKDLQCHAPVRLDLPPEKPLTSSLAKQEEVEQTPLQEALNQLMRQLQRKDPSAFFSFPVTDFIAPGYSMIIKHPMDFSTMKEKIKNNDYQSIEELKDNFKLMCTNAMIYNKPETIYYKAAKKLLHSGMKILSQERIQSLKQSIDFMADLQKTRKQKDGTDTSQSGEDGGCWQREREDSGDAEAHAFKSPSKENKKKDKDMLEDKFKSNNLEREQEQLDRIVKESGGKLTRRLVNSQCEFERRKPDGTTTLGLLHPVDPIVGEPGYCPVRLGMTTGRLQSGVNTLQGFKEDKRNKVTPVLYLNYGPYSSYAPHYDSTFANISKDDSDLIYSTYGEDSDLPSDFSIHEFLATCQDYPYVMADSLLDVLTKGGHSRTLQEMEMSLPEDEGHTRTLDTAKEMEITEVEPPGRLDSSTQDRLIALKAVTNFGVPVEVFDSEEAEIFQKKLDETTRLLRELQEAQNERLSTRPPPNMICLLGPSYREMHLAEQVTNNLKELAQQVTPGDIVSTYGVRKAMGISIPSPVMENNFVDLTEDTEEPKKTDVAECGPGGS
T1 sequence (P40337 whole entry, looked up): as the sequence (P40337 whole entry, looked up) above
T1 sequence (Q9H8M2 whole entry, looked up): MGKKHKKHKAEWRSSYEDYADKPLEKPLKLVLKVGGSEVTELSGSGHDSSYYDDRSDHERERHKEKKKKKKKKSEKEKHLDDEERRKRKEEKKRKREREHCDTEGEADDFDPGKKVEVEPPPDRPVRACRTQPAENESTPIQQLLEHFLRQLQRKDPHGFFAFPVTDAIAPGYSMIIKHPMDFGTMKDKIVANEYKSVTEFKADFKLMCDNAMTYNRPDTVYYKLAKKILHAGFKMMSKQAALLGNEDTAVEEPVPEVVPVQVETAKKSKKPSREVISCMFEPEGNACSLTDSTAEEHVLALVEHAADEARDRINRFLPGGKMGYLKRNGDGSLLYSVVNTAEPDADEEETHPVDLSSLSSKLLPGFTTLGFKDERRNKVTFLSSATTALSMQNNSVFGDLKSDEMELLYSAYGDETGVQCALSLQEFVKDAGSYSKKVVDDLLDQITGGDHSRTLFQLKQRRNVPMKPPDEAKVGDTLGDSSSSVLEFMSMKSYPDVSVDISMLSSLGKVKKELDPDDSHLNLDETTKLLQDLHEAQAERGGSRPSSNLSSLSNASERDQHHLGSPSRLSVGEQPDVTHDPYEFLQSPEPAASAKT
T3 sequence (P40337 whole entry, looked up): as the sequence (P40337 whole entry, looked up) above
T3 sequence (Q15369 whole entry, looked up): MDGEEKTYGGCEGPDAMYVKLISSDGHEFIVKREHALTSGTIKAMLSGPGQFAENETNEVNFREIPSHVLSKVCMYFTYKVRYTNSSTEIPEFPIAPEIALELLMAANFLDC
T3 sequence (Q15370 whole entry, looked up): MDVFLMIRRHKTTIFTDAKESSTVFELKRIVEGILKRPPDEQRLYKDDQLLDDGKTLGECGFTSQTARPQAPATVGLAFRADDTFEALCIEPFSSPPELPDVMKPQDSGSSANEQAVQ

Activity [1]: 48%
Activity [2]: inactive
Activity [3]: inactive
Activity [4]: 10%
Activity [5]: 42%
Activity [6]: 1.47 10^6No_unit
Activity [7]: 5%
Activity [8]: 62%
Activity [9]: 7%
Stability [10]: Stable
Emax [11]: > 90%
Activity [12]: 70%
Activity [13]: 21%
Activity [14]: 92%
Activity [15]: 64%
Activity [16]: 4%
Activity [17]: 100%
Activity [18]: 3%
Activity [19]: 89%
deltaG [20]: -21.7 kcal/mol
Activity [21]: 5%
Activity [22]: 31%
Activity [23]: inactive
Activity [24]: inactive
Activity [25]: 33%
Activity [26]: 34%
Activity [27]: 31%
Activity [28]: 50%
Activity [29]: 98%
Compound: COc1cc(-c2cn(C)c(=O)c3cnccc23)cc(OC)c1CN1CCN(CCCCCOc2cc(-c3scnc3C)ccc2CNC(=O)[C@@H]2C[C@@H](O)CN2C(=O)[C@@H](NC(=O)C2(F)CC2)C(C)(C)C)CC1
